According to article PMC2118398 (The Journal of Experimental Medicine, 2006):

How the values were obtained:
CXCR4 (CEM-NKr cells) = CXCR4 (CEM-NKr cells) (Homo sapiens, UniProt P61073); experiment: 125I SDF-1 competition binding to CEM-NKr cells
Outline: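 Whole CEM-NKr cells were incubated with 125I SDF-1 in the presence of unlabeled SDF-1α, a CXCR4 antagonist, or a CXCR7 antagonist as competitors. Cell-bound radioactivity was counted in a γ counter.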

[1] = target: CXCR7 (SDF-1 binding site on MCF-7 cells) (Homo sapiens, UniProt P25106); experiment: Radioligand
Sequence of CXCR7 (SDF-1 binding site on MCF-7 cells) (P25106 whole entry): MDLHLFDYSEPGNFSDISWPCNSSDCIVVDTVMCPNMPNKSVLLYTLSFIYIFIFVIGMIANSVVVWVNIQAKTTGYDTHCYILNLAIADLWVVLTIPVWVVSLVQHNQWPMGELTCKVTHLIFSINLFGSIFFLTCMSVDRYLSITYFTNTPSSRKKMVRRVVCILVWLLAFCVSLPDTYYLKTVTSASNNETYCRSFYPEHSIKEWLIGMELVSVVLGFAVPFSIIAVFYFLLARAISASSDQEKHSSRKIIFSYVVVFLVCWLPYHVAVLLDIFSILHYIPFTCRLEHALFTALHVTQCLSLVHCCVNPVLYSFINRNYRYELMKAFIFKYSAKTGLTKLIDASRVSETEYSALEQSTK

CEM-NKr cells [2] = experiment: Cell migration of CEM-NKr cells; format: cell-based, human; conditions: unpublished data
Outline: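 Cells in chemotaxis buffer (HBSS with Ca2+, Mg2+, 0.1% BSA) were placed above a 3 or 5 μm pore filter, sized to the cells, with chemokine in the lower chamber. After 90 min at 37°C, filters were removed, CyQuant was added to the lower chamber, and migrated cells were read at 540 nm.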

CEM-NKr cells [3] = experiment: Calcium mobilization in CEM-NKr cells; format: cell-based, human; conditions: unpublished data
Outline: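 Cells were loaded with the ratiometric intracellular dye Indo-1, and the calcium response was recorded on addition of SDF-1α.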

[4] = target: CXCR7 on human cervical carcinoma HeLa cells (Homo sapiens, UniProt P25106); experiment: 125I SDF-1 binding profile on HeLa cells; conditions: Fig. 3 B; 100 nM chemokine, 10 μM small molecules
Sequence of CXCR7 on human cervical carcinoma HeLa cells (P25106 whole entry): as above
Outline: (§1)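 Intact cells bound 125I SDF-1 with or without 100 nM unlabelled chemokine, 10 μM CXCR7 antagonist or 10 μM CXCR4 antagonist. Cell-bound radioactivity was counted in a γ counter. CXCR7 binding was taken as binding displaced by unlabelled ligand or the CXCR7 antagonist but not by the CXCR4 antagonist.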

[5] = target: CXCR7 (SDF-1 binding site on fetal liver cells) (Mus musculus, UniProt P56485); conditions: 125I SDF-1
Sequence of CXCR7 (SDF-1 binding site on fetal liver cells) (P56485 whole entry): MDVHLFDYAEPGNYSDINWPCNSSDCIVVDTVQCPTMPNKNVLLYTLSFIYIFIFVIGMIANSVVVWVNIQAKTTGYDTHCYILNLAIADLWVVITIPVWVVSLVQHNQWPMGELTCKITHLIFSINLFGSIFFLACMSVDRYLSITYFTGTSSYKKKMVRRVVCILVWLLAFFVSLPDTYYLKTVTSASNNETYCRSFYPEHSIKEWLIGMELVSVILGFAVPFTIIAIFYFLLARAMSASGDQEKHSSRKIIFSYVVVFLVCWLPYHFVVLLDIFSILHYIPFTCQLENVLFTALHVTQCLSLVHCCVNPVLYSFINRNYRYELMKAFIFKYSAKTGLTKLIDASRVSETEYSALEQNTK

[6] = target: CXCR7 on mouse B cell lymphoma BCL1 (Mus musculus, UniProt P56485); experiment: 125I SDF-1 binding profile on BCL1 cells; conditions: Fig. 3 B; 100 nM chemokine, 10 μM small molecules
Sequence of CXCR7 on mouse B cell lymphoma BCL1 (P56485 whole entry): as above
Outline: as §1

MCF-7 cells [7] = experiment: Calcium mobilization in MCF-7 cells; format: cell-based, human; conditions: agonist response
Outline: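 Cells were loaded with the ratiometric dye Indo-1 and stimulated with 10 nM SDF-1α. The intracellular calcium trace was recorded around ligand addition. The analysis was reproduced in at least 10 independent studies.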

human CXCR7 (RDC1) = human CXCR7 (RDC1) (Homo sapiens, UniProt P25106); experiment: Radioligand; format: binding
Sequence of human CXCR7 (RDC1) (P25106 whole entry): as the sequence (P25106 whole entry) above

MCF-7 cells [8] = experiment: Cell migration of MCF-7 cells; format: cell-based, human; conditions: agonist response
Outline: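 Cells in HBSS with Ca2+, Mg2+ and 0.1% BSA were placed above a filter (3 or 5 μm pores, chosen by cell size) in a 96-well microchamber, with chemokine below. After 90 min at 37°C in humidified air, the filter was removed. Cells in the lower chamber were quantified with CyQuant fluorescence at 540 nm.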

[9] = test system: human lung carcinoma A549; experiment: A549 human lung carcinoma xenograft model; format: in vivo, mouse; conditions: 2 mg/kg intraperitoneally every 2 d; vs vehicle control, P < 0.005

Sequence of CXCR4 (CEM-NKr cells) (P61073 whole entry): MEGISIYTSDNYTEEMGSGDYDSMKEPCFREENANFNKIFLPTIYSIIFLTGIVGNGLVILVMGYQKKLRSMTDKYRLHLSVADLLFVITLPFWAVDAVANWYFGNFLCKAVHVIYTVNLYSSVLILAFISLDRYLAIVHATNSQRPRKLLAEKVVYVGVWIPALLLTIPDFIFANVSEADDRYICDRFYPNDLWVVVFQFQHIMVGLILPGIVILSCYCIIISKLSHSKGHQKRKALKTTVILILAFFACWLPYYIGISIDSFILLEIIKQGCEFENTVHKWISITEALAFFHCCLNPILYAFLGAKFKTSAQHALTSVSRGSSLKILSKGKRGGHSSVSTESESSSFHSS

Compound: c1cc(CN2CCCNCCNCCCNCC2)ccc1CN1CCCNCCNCCCNCC1 [AMD3100]
- inhibition of 125I SDF-1 binding to CEM-NKr cells (in words) (CXCR4 (CEM-NKr cells)): inhibited binding
- inhibition of 125I SDF-1 binding to MCF-7 cells (in words) [1]: not to MCF-7 cells
- inhibition of SDF-1-induced cell migration of CEM-NKr cells (CEM-NKr cells [2]): inhibited all functions
- inhibition of SDF-1-induced calcium mobilization in CEM-NKr cells (CEM-NKr cells [3]): inhibited all functions

Compound: Mig: chemokine Mig (CXCL9), thought to bind only CXCR3
- inhibition of 125I I-TAC binding to MCF-7 cells (in words) [1]: no inhibitory effect
- inhibition of 125I SDF-1 binding to MCF-7 cells (in words) [1]: no inhibitory effect

Compound: I-TAC: CXC chemokine interferon-inducible T cell α chemoattractant, also known as CXCL11
- inhibition of 125I SDF-1 binding to HeLa cells [4]: inhibited
- inhibition of the SDF-1 binding site of E13 embryos of CXCR4-/- mice [5]: inhibited
- inhibition of 125I SDF-1 binding to MCF-7 cells (in words) [1]: strongly displaced
- inhibition of 125I SDF-1 binding to BCL1 cells [6]: inhibited
- chemokine-induced calcium mobilization in MCF-7 cells (MCF-7 cells [7]): failed to induce
- inhibition of 125I SDF-1 binding to RDC1 (CXCR7) transfectants (in words) (human CXCR7 (RDC1)): blocked
- chemokine-induced migration of MCF-7 cells (MCF-7 cells [8]): failed to induce

Compound: N[C@@H](Cc1ccc(N(CCCl)CCCl)cc1)C(=O)O [Melphalan]
- tumor volume at 49 d, A549 model (positive control) [9]: reduced tumor volume

Compound: IP10: chemokine IP10 (CXCL10), thought to bind only CXCR3
- inhibition of 125I I-TAC binding to MCF-7 cells (in words) [1]: no inhibitory effect
- inhibition of 125I SDF-1 binding to MCF-7 cells (in words) [1]: no inhibitory effect
